Source: ChEMBL document CHEMBL4689842, “EUbOPEN Chemogenomics Library wave 1” (2021)
“And” between values parts separate entries of the source, which are not always exact repeats. Equal values may be shown once.

Test system: U2OS
Test: Multiplex assay against U2OS
Format: toxicity, cell-based
Settings: human
Procedure, shortened: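 Hoechst33342, BioTracker Green Microtubule Cytoskeleton Dye, MitoTracker Red and Annexin V Alexa Fluor 680 were added to live cells at seeding, and imaging on a CQ1 microscope at 37°C and 5% CO2 followed compound addition. Gating by CellPathfinder machine learning separated cells into Hoechst high-intensity objects or normal cells, then normal cells into healthy, pyknosed or fragmented nuclei, then pyknosed cells into mitotic or apoptotic. Per cents of healthy-nucleus cells are reported for the tubulin, mitochondrial-mass and membrane-permeability phenotypes.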

[1] = 12 h, 1 µM, compound concentration 1 uM, replicate 1
[2] = 12 h, 1 µM, compound concentration 1 uM, replicate 2
[3] = 12 h, 10 µM, compound concentration 10 uM, replicate 1
[4] = 12 h, 10 µM, compound concentration 10 uM, replicate 2
[5] = 24 h, 1 µM, compound concentration 1 uM, replicate 1
[6] = 24 h, 1 µM, compound concentration 1 uM, replicate 2
[7] = 24 h, 10 µM, compound concentration 10 uM, replicate 1
[8] = 24 h, 10 µM, compound concentration 10 uM, replicate 2
[9] = 48 h, 10 µM, compound concentration 10 uM, replicate 1
[10] = 48 h, 10 µM, compound concentration 10 uM, replicate 2

CCOC(=O)Nc1cc(-c2ccc(C)c(NS(C)(=O)=O)c2)nn2c(C)nnc12
Population Apoptotic (%) [1]: 83% | Population Fragmented Nuclei (%) [1]: 7% | Population Healthy Nuclei (%) [1]: 89% | Population Hoechst High Intensity Objects (%) [1]: 2% | Population Membrane Permeable-Phenotype (%) [1]: 9% | Population Mitochondria Different-Phenotype (%) [1]: 27% | Population Mitotic Cells (%) [1]: 16% | Population Normal (%) [1]: 97% | Population Pyknosed Nuclei (%) [1]: 3% | Population Tubulin-Different-Phenotype (%) [1]: 26% | Total Cell Count [1]: 184 | Population Apoptotic (%) [2]: 100% | Population Fragmented Nuclei (%) [2]: 11% | Population Healthy Nuclei (%) [2]: 88% | Population Hoechst High Intensity Objects (%) [2]: 11% | Population Membrane Permeable-Phenotype (%) [2]: 7% | Population Mitochondria Different-Phenotype (%) [2]: 31% | Population Mitotic Cells (%) [2]: 0% | Population Normal (%) [2]: 88% | Population Pyknosed Nuclei (%) [2]: 0% | Population Tubulin-Different-Phenotype (%) [2]: 47% | Total Cell Count [2]: 152 | Population Apoptotic (%) [3]: 36% and 50% | Population Fragmented Nuclei (%) [3]: 7% and 3% | Population Healthy Nuclei (%) [3]: 85% and 87% | Population Hoechst High Intensity Objects (%) [3]: 4% and 3% | Population Membrane Permeable-Phenotype (%) [3]: 2% and 7% | Population Mitotic Cells (%) [3]: 63% and 50% | Population Normal (%) [3]: 95% and 96% | Population Pyknosed Nuclei (%) [3]: 7% and 8% | Total Cell Count [3]: 284 and 216 | Population Fragmented Nuclei (%) [4]: 8% and 6% | Population Healthy Nuclei (%) [4]: 86% and 89% | Population Hoechst High Intensity Objects (%) [4]: 2% and 10% | Population Membrane Permeable-Phenotype (%) [4]: 0% and 6% | Population Mitochondria Different-Phenotype (%) [4]: 11% and 29% | Population Mitotic Cells (%) [4]: 60% and 100% | Population Normal (%) [4]: 97% and 89% | Population Pyknosed Nuclei (%) [4]: 5% and 3% | Population Tubulin-Different-Phenotype (%) [4]: 89% and 30% | Total Cell Count [4]: 101 and 206 | Population Apoptotic (%) [5]: 22% | Population Fragmented Nuclei (%) [5]: 7% | Population Healthy Nuclei (%) [5]: 88% | Population Hoechst High Intensity Objects (%) [5]: 2% | Population Mitochondria Different-Phenotype (%) [5]: 32% | Population Mitotic Cells (%) [5]: 77% | Population Normal (%) [5]: 97% | Population Pyknosed Nuclei (%) [5]: 3% | Population Tubulin-Different-Phenotype (%) [5]: 32% | Total Cell Count [5]: 257 | Population Apoptotic (%) [6]: 20% | Population Fragmented Nuclei (%) [6]: 9% | Population Healthy Nuclei (%) [6]: 84% | Population Hoechst High Intensity Objects (%) [6]: 7% | Population Membrane Permeable-Phenotype (%) [6]: 4% | Population Mitochondria Different-Phenotype (%) [6]: 34% | Population Mitotic Cells (%) [6]: 80% | Population Normal (%) [6]: 92% | Population Pyknosed Nuclei (%) [6]: 5% | Population Tubulin-Different-Phenotype (%) [6]: 59% | Total Cell Count [6]: 195 | Population Fragmented Nuclei (%) [7]: 5% | Population Healthy Nuclei (%) [7]: 87% and 93% | Population Hoechst High Intensity Objects (%) [7]: 3% and 1% | Population Membrane Permeable-Phenotype (%) [7]: 1% and 4% | Population Mitochondria Different-Phenotype (%) [7]: 11% and 18% | Population Mitotic Cells (%) [7]: 88% and 33% | Population Normal (%) [7]: 96% and 98% | Population Pyknosed Nuclei (%) [7]: 7% and 3% | Total Cell Count [7]: 378 and 305 | Population Apoptotic (%) [8]: 28% and 53% | Population Fragmented Nuclei (%) [8]: 3% and 7% | Population Healthy Nuclei (%) [8]: 90% and 86% | Population Hoechst High Intensity Objects (%) [8]: 2% and 9% | Population Membrane Permeable-Phenotype (%) [8]: 0% and 5% | Population Mitochondria Different-Phenotype (%) [8]: 16% and 30% | Population Mitotic Cells (%) [8]: 71% and 46% | Population Normal (%) [8]: 97% and 90% | Population Pyknosed Nuclei (%) [8]: 5% and 6% | Population Tubulin-Different-Phenotype (%) [8]: 96% and 35% | Total Cell Count [8]: 137 and 273 | Population Apoptotic (%) [9]: 36% | Population Fragmented Nuclei (%) [9]: 5% | Population Healthy Nuclei (%) [9]: 91% | Population Hoechst High Intensity Objects (%) [9]: 1% | Population Mitochondria Different-Phenotype (%) [9]: 10% | Population Mitotic Cells (%) [9]: 63% | Population Normal (%) [9]: 98% | Population Pyknosed Nuclei (%) [9]: 3% | Population Tubulin-Different-Phenotype (%) [9]: 98% | Total Cell Count [9]: 662 | Population Apoptotic (%) [10]: 17% | Population Fragmented Nuclei (%) [10]: 2% | Population Healthy Nuclei (%) [10]: 90% | Population Hoechst High Intensity Objects (%) [10]: 2% | Population Membrane Permeable-Phenotype (%) [10]: 0% | Population Mitochondria Different-Phenotype (%) [10]: 12% | Population Mitotic Cells (%) [10]: 82% | Population Normal (%) [10]: 97% | Population Pyknosed Nuclei (%) [10]: 6% | Population Tubulin-Different-Phenotype (%) [10]: 91% | Total Cell Count [10]: 261
